Activity calls are given as the source filed them. No cut-off for these calls is given here.
What was measured:
[1] = system: B16-F10; test: Antitumor activity against mouse B16F10 cells implanted in C57BL/6J mouse assessed as tumor growth inhibition at 15 mg/kg/day, ip measured after 24 days; assay type: functional, organism-based
Outline: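 C57BL/6J mice injected subcutaneously with B16F10 cells and treated with vehicle or compound. Tumor volume and body weight followed, and tumors dissected and weighed on day 24. Mean ± sd, n = 5, two-way ANOVA.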

[2] = system: B16-F10; test: Inhibition of colony formation in mouse B16F10 cells at 0.125 to 0.25 uM after 7 days by crystal violet staining based assay; assay type: functional, cell-based
Outline: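 Clonogenic long-term growth assay: A375 or B16F10 cells grown under continuous compound exposure for 7 days, then colonies quantified; mean ± sd, n = 3, two-way ANOVA.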

[3] = system: B16-F10; test: Inhibition of ALDH+ subpopulation of mouse B16F10 cells assessed as ALDH+ cells at 0.25 after 48 hrs by flow cytometry (reference value: 26.7%); assay type: functional; design: scale not given: the % may be the effect or the level left
[4] = organism: Homo sapiens; test: Inhibition of Wnt/beta-catenin signaling pathway in human A375 cells assessed as reduction in c-Myc protein expression after 48 hrs by Western blot analysis; assay type: cell-based
Outline: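 A375 cells exposed to compound at several concentrations for 48 h; lysates immunoblotted for STAT3, p-STAT3, β-catenin and c-Myc.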

[5] = system: PANC-1; test: Antiproliferative activity against human PANC1 cells after 48 hrs by MTT assay; assay type: functional, cell-based; conditions: PANC-1, 48 h
[6] = system: A-375; test: Induction of apoptosis in human A375 cells assessed as necrotic cells at 1 uM after 48 hrs by Annexin V-FITC/propidium iodide staining based flow cytometry (reference value: 2.39%); assay type: functional
[7] = system: B16-F10; test: Induction of apoptosis in mouse B16F10 cells assessed as live cells at 2 uM after 48 hrs by Annexin V-FITC/propidium iodide staining based flow cytometry (reference value: 97.6%); assay type: functional
[8] = system: B16-F10; test: Antimigratory activity against mouse B16F10 cells at 0.25 uM after 24 to 48 hrs by wound healing assay; assay type: functional, cell-based
Outline: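 Wound-healing scratch assay on cells treated with or without compound (0.25 μM). Images recorded at 0, 24 and 48 h, and migration distance quantified. Mean ± sd, n = 3, two-way ANOVA.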

[9] = system: B16-F10; test: Induction of apoptosis in mouse B16F10 cells after 48 hrs by Annexin V-FITC/propidium iodide staining based flow cytometry; assay type: functional, cell-based
[10] = system: B16-F10; test: Inhibition of tumor sphere formation ability of mouse B16F10 cells at 0.25 to 0.5 uM pretreated for 48 hrs followed by cell culture for 7 days; assay type: functional, cell-based
Outline: (§1)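 A375 or B16F10 cells pretreated with or without compound for 48 h, collected and replated on ultra-low attachment surfaces; after 7 days of culture, sphere number and size scored; mean ± sd, n = 3, two-way ANOVA.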

[11] = system: B16-F10; test: Induction of apoptosis in mouse B16F10 cells assessed as early apoptotic cells at 2 uM after 48 hrs by Annexin V-FITC/propidium iodide staining based flow cytometry (reference value: 0.022%); assay type: functional
[12] = system: B16-F10; test: Antiproliferative activity against mouse B16F10 cells after 48 hrs by MTT assay; assay type: functional, cell-based; conditions: B16-F10, 48 h
[13] = system: A-375; test: Downregulation of beta-catenin protein expression in human A375 cells after 48 hrs by Western blot analysis; assay type: functional, cell-based
Outline: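 Cells treated with compound at different concentrations for 48 h. Western blot for STAT3, p-STAT3, β-catenin and c-Myc.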

[14] = system: A549; test: Antiproliferative activity against human A549 cells after 48 hrs by MTT assay; assay type: functional, cell-based; conditions: A549, 48 h
[15] = system: B16-F10; test: Induction of apoptosis in mouse B16F10 cells assessed as necrotic cells at 2 uM after 48 hrs by Annexin V-FITC/propidium iodide staining based flow cytometry (reference value: 1.86%); assay type: functional
[16] = system: A-375; test: Inhibition of tumor sphere formation ability of human A375 cells at 0.25 to 0.5 uM pretreated for 48 hrs followed by cell culture for 7 days; assay type: functional, cell-based; outline: as §1
[17] = system: A-375; test: Induction of apoptosis in human A375 cells assessed as early apoptotic cells at 2 uM after 48 hrs by Annexin V-FITC/propidium iodide staining based flow cytometry (reference value: 1.13%); assay type: functional
[18] = system: A-375; test: Inhibition of CD133+ sub-population of human A375 cells assessed as CD133+ cells at 0.5 after 48 hrs by flow cytometry (reference value: 4.54%); assay type: functional; design: scale not given: the % may be the effect or the level left
[19] = system: B16-F10; test: Induction of apoptosis in mouse B16F10 cells assessed as early apoptotic cells at 1 uM after 48 hrs by Annexin V-FITC/propidium iodide staining based flow cytometry (reference value: 0.022%); assay type: functional
[20] = system: B16-F10; test: Induction of apoptosis in mouse B16F10 cells assessed as upregulation of p53 expression after 48 hrs by Western blot analysis
[21] = system: A-375; test: Induction of apoptosis in human A375 cells assessed as late apoptotic cells at 2 uM after 48 hrs by Annexin V-FITC/propidium iodide staining based flow cytometry (reference value: 2.7%); assay type: functional
[22] = system: A-375; test: Induction of apoptosis in human A375 cells assessed as early apoptotic cells at 1 uM after 48 hrs by Annexin V-FITC/propidium iodide staining based flow cytometry (reference value: 1.13%); assay type: functional
[23] = system: A-375; test: Inhibition of ALDH+ subpopulation of human A375 cells assessed as ALDH+ cells at 0.25 after 48 hrs by flow cytometry (reference value: 25.7%); assay type: functional; design: scale not given: the % may be the effect or the level left
[24] = organism: Homo sapiens; test: Inhibition of Wnt/beta-catenin signaling pathway (unknown origin) expressed in human 293T cells assessed as inhibition of TCF/LEF activity up to 100 uM after 48 hrs by luciferase reporter gene assay; assay type: cell-based
Outline: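 293T cells transfected with a TCF/LEF reporter plasmid were treated with compound at different concentrations for 48 h. Luciferase activity was measured and normalized to Renilla luciferase activity.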

- IC50 [5]: 435 nM
- IC50 [12]: 522 nM
- IC50 [14]: 4660 nM
Compound: CC[C@H](C)[C@H](NC(=O)OCc1ccccc1)C(=O)N[C@@H](CC(C)C)C(=O)N[C@@H](CC(C)C)C(=O)N[C@@H](C)/C=C/C(=O)N1C(=O)C=C(OC)[C@@H]1C(C)C
- TGI [1]: Active
- inhibition [2]: Active
- Activity [3]: 17.6%
- inhibition [4]: Dose-dependent effect
- Activity [6]: 4.16%
- Activity [7]: 31.5%
- Activity [8]: Active
- Activity [9]: Dose-dependent effect
- inhibition [10]: Active
- Activity [11]: 31.8%
- Activity [13]: Dose-dependent effect
- Activity [15]: 3.92%
- inhibition [16]: Active
- Activity [17]: 9.68%
- Activity [18]: 0.867%
- Activity [19]: 8.74%
- p53 upregulation [20]: Dose-dependent effect
- Activity [21]: 8.11%
- Activity [22]: 3.49%
- Activity [23]: 13.3%
- inhibition [24]: Active
